Measurements as given in ChEMBL document CHEMBL1121679, “Gastric antisecretory agents. 1. Antisecretory and antiulcer activity of 5H-[1]benzopyrano[2,3-b]pyridin-5-ylureas and 5H-[1]benzothiopyrano[2,3-b]pyridin-5-ylureas” (1981).

Key:
[1] = system: Rattus norvegicus; assay: Antisecretory activity was evaluated in pylorus ligated rat after ip administration at 40 mg/kg of dose, expressed as reduction of gastric output; details: route intraperitoneal
[2] = system: Canis familiaris; assay: Antisecretory activity was evaluated in adult mongrel dog after iv administration at 5 mg/kg of dose, expressed as reduction of gastric output; format: functional, Canis lupus familiaris, Stomach
Outline: (§1)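 Conscious mongrel dogs with surgical Heidenhain pouches. Histamine was infused iv at 0.4 (μg/kg)/min, giving 50–60% of maximal acid output. The test agent was given iv or orally by gavage 1 h into the infusion. Acid output (volume × titrated acid) was collected in 30-min fractions and summed over 3 h, then compared with control runs in the same dog. Usually a single dog per compound.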

[3] = system: Canis familiaris; assay: Antisecretory activity was evaluated in adult mongrel dog after po administration at 8 mg/kg of dose, expressed as reduction of gastric output; format: functional, Canis lupus familiaris, Stomach
Outline: as §1

[4] = system: Rattus norvegicus; assay: Compound was measured for percentage inhibition of aspirin-induced ulcers at 10 mg/kg after po administration; format: functional
Outline: (§2)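 Rats fasted 24 h received the test agent orally in 0.4% methylcellulose-saline, then 1 h later 100 mg/kg aspirin orally. Stomachs were removed 4 h after aspirin and opened along the greater curvature, and ulcers were counted under a 2× magnifier. Inhibition was based on mean lesion number vs controls. Eight rats per compound; Student's t test.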

[5] = system: Rattus norvegicus; assay: Compound was measured for percentage inhibition of aspirin-induced ulcers at 20 mg/kg after po administration; format: functional
Outline: as §2

[6] = system: Canis familiaris; assay: Compound was measured for percentage reduction in dimaprit stimulated canine gastric acid secretion after po administration at 8 mg/kg dosage; format: functional, Canis lupus familiaris, Stomach
Outline: (§3)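 Heidenhain pouch dogs. Acid output was summed over 3 h after dosing and expressed as percent reduction relative to control studies in the same animal; n per entry as reported.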

[7] = system: Canis familiaris; assay: Compound was measured for percentage reduction in food stimulated canine gastric acid secretion after iv administration at 5 mg/kg dosag; format: functional, Canis lupus familiaris, Stomach
Outline: (§4)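 Heidenhain pouch dogs given the test agent (iv or oral) together with a meal of 250 g ground cooked beef hearts. Acid output was collected and expressed as percent reduction relative to control studies in the same animal; n per entry as reported.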

[8] = system: Canis familiaris; assay: Compound was measured for percentage reduction in dimaprit stimulated canine gastric acid secretion after iv administration at 5 mg/kg dosage; format: functional, Canis lupus familiaris, Stomach
Outline: as §3

[9] = system: Rattus norvegicus; assay: Compound was measured for percentage inhibition of aspirin-induced ulcers at 3 mg/kg after po administration; format: functional
Outline: as §2

[10] = system: Canis familiaris; assay: Compound was measured for percentage reduction in food stimulated canine gastric acid secretion after po administration at 8 mg/kg dosage; format: functional, Canis lupus familiaris, Stomach
Outline: as §4

[11] = system: Canis familiaris; assay: Compound was measured for percentage reduction in insulin hypoglycemia stimulated canine gastric acid secretion after po administration at 8 mg/kg dosage; format: functional, Canis lupus familiaris, Stomach
Outline: (§5)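 Dogs with simple gastric fistulas. The test agent (iv or oral) was given at the time of regular insulin injection. Gastric collections were made for 3 h, and percent reduction of acid output was calculated against control studies in the same animals; n per entry as reported.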

[12] = system: Rattus norvegicus; assay: Compound was measured for percentage inhibition of aspirin-induced ulcers at 30 mg/kg after po administration; format: functional
Outline: as §2

[13] = system: Canis familiaris; assay: Compound was measured for percentage reduction in insulin hypoglycemia stimulated canine gastric acid secretion after iv administration at 5 mg/kg dosage; format: functional, Canis lupus familiaris, Stomach
Outline: as §5

[14] = system: Canis familiaris; assay: Compound was measured for percentage reduction in food stimulated canine gastric acid secretion after iv administration at 5 mg/kg dosage; format: functional, Canis lupus familiaris, Stomach
Outline: as §4

SMILES	Reduction [1] [%]	Reduction [2] [%]	Reduction [3] [%]	further results
CNC(=O)N(C)C1c2ccc(C)cc2Oc2ncccc21 (stereo unspecified)	81	75	<30	
CN/C(=N\CCSCc1nc[nH]c1C)NC#N [CIMETIDINE]	74	84	86	inhibition in vivo at 10 mg/kg [4]: 67%
CNC(=O)N(C)C1c2cc([N+](=O)[O-])ccc2Oc2ncccc21 (stereo unspecified)	71	<30		
CNC(=O)N(C)C1c2ccccc2Oc2ccncc21 (stereo unspecified)	77	<30		
CNC(=O)N(C)C1c2cc(CO)ccc2Oc2ncccc21 (stereo unspecified)	<30	<30		
CN(C(=O)NC(C)(C)C)C1c2ccccc2Oc2ncccc21 (stereo unspecified)	82	35	<30	
CN(C)C(=O)N(C)C1c2ccccc2Oc2ncccc21 (stereo unspecified)	96	<30		inhibition in vivo at 20 mg/kg [5]: 100%
CNC(=O)N(C)C1c2ccccc2Sc2ncccc21 (stereo unspecified)	96	80	<30	inhibition in vivo at 10 mg/kg [4]: 68%; Reduction [6]: <30%; Reduction [7]: 78%; Reduction [8]: 78%; inhibition in vivo at 3 mg/kg [9]: 0%; Reduction [10]: <30%; Reduction [11]: 62%; inhibition in vivo at 30 mg/kg [12]: 100%; Reduction [13]: 97%
CNC(=O)N(C)C1c2cc(C(=O)OC)ccc2Oc2ncccc21 (stereo unspecified)	<30	<30		
NC(=O)NC1c2ccccc2Oc2ncccc21 (stereo unspecified)	46	36		
CNC(=O)N(C)C1c2ccccc2Oc2cccnc21 (stereo unspecified)	37	38	34	
CNC(=O)N(C)C1c2ccc(OC)cc2Oc2ncccc21 (stereo unspecified)	60	54	<30	
CNC(=O)NC1c2ccccc2Oc2ncccc21 (stereo unspecified)	54	31		
CNC(=O)N(C)C1c2cc(Cl)c(C)cc2Oc2ncccc21 (stereo unspecified)	65	<30		
CNC(=O)N(C)C1c2ccccc2Oc2ncccc21 (stereo unspecified)		84	<30	inhibition in vivo at 10 mg/kg [4]: 89%; Reduction [14]: 69%; Reduction [8]: 58%; inhibition in vivo at 3 mg/kg [9]: 51%; Reduction [10]: <30%; Reduction [11]: <30%; inhibition in vivo at 30 mg/kg [12]: 100%; Reduction [13]: 79%
CN(C(=O)N1CCCCC1)C1c2ccccc2Oc2ncccc21 (stereo unspecified)	72	31		
CNC(=O)N(C)C1c2cc(C)ccc2Oc2ncccc21 (stereo unspecified)	71	62	<30	
CN(C(N)=O)C1c2ccccc2Oc2ncccc21 (stereo unspecified)	70	30		
CNC(=O)N(C)C1c2cccnc2Oc2cccc(C(F)(F)F)c21 (stereo unspecified)	71	<30		
CN(C(=O)N1CCOCC1)C1c2ccccc2Oc2ncccc21 (stereo unspecified)	95	64	<30	
CN(C(=O)Nc1ccccc1)C1c2ccccc2Oc2ncccc21 (stereo unspecified)	45	55	<30	
CNC(=O)N(C)C1c2ccccc2S(=O)(=O)c2ncccc21 (stereo unspecified)	<30	<30		
CN1CCN(C(=O)N(C)C2c3ccccc3Oc3ncccc32)CC1 (stereo unspecified)	94	<30	<30	
CNC(=O)N(C)C1c2ccc(C(F)(F)F)cc2Oc2ncccc21 (stereo unspecified)	46	<30		
CN(C)C(=O)NC1c2ccccc2Oc2ncccc21 (stereo unspecified)	95	35	<30	inhibition in vivo at 30 mg/kg [12]: 74%
CNC(=O)N(C)C1c2cccnc2Oc2c(Cl)cccc21 (stereo unspecified)	60	<30		
CNC(=O)N(C)C1c2cccnc2Oc2c(F)cccc21 (stereo unspecified)	35	<30		
CNC(=O)N(C)C1c2cc(F)ccc2Oc2ncccc21 (stereo unspecified)	68	63	<30	
CNC(=O)N(C)C1c2cc(OC)ccc2Oc2ncccc21 (stereo unspecified)	59	51	<30	
